The source of these data is PMC7215194 (Heliyon, 2020).

Data set [1] relates to A431 cells. Briefly: TAMRA-peptides internalization assay, confocal microscopy of living cells. Type of data set: cell-based, human. The gist of the method: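 A431 cells (2.5 × 10^5) were seeded in coverslip-bottom imaging dishes in DMEM with 10% FBS. After 6 h, serum-deprived medium with N-terminal 5(6)-TAMRA-labeled test peptides (20 μg/ml) was added for 5 min or overnight, with free TAMRA (1.7 μM) as control. Living cells were gently washed and imaged by confocal microscopy with a 63x objective, 561 nm laser and white light, taking z-planes every 0.8 μm.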

Data set [2] relates to A431 cells. Briefly: Artificial wound healing assay. Conditions: for effect of W-7/W-12 on cell migration in the absence of EGF: 20 μM, no EGF, time-lapse 48 h, n = 3. Format: cell-based, human.
In data set [3] the test system is A431 cells. The experiment in a line: Anchorage-independent growth assay in soft agar. Format: cell-based, human. As to conditions: 14 days, n = 4; for effect on size and number of colonies grown in soft agar: 20 μM W-7 or 25 μM W-12, 10% FBS, colonies >60 μm. A digest of the protocol: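 A431 cells (10^5 per 60 mm dish) suspended in DMEM ± 10% (v/v) FBS with 10 mM NaOH-Hepes pH 7.5 in 0.3% agarose, layered over 0.5% agarose. Fed every 72–96 h with fresh medium ± 10 nM EGF, 20 μM W-7 or 25 μM W-12 in DMSO; vehicle 0.4% DMSO. Imaged at day 14 with a 4x objective; colonies ≥60 μm counted.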

Data set [4] relates to hepatocarcinoma cells. As to conditions: EGF-dependent vs basal EGF-independent proliferation; cited from earlier work.
The subject of data set [5] is A431 cells. The experiment in a line: Cell detachment assay. Format: cell-based, human. Conditions: overnight with 20 μg/ml peptides or 20 μM W-7/W-12, then 1 mM EGTA, n = 3. A digest of the protocol:
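A431 cells (DMEM, 2 mM L-glutamine, 10% FBS, 37 °C, 5% CO2) were seeded at 10^6 per 60 mm dish in 10% FBS. After 6 h, test peptides (20 μg/ml) or W-7/W-12 (20 μM) in DMSO were added in serum-deprived medium overnight, with 0.2–0.4% DMSO vehicle controls. Cells were then exposed to 1 mM EGTA, and detached cells in aliquots were counted in a Neubauer chamber over time. Values are mean ± SEM percent detached, n = 3.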

Regarding “5(6)-carboxytetramethylrhodamine [free TAMRA]”, the “membrane blebbing (initiation of apoptosis) of treated cells” value in data set [1] is reported as “not observed”.

Regarding EGF: epidermal growth factor, the “delayed action of EGF on the initiation of cell migration” value in data set [2] (10 nM EGF, n = 9) was 11.5 ± 1.4 h. In addition, in data set [3] (10 nM EGF), the “effect of EGF on anchorage-independent growth in soft agar” value is “particularly decreasing the size of the colonies”.

`NCCCCCCNS(=O)(=O)c1cccc2c(Cl)cccc12` [W-7, N-(6-aminohexyl)-5-chloro-1-naphthalenesulfonamide]: in data set [2], the “effect of W-7/W-12 on cell migration in the absence of EGF” value was “increased the initial migration rate of the cells, particularly with the high affinity inhibitor W-7”. Besides, the “effect of W-7 on proliferation of hepatocarcinoma cells” value in data set [4] is reported as “inhibits EGF-dependent but not basal EGF-independent proliferation of hepatocarcinoma cells”. For the same compound, in data set [5], the “effect on cell detachment with EGTA” value is “only partially”. Also, in data set [3], the “effect on size and number of colonies grown in soft agar” value is listed as “strongly inhibits”.

For `NCCCCNS(=O)(=O)c1ccc2ccccc2c1` [W-12, N-(4-aminobutyl)-2-naphthalenesulfonamide], in data set [2], the “effect of W-7/W-12 on cell migration in the absence of EGF” value was “increased the initial migration rate of the cells”. For the same compound, the “effect on cell detachment with EGTA” value in data set [5] was “only partially”. Moreover, the “effect on size and number of colonies grown in soft agar” value in data set [3] is “very low effect”.
